Measured values from ChEMBL document CHEMBL2424583, “Structure-activity relationship and in vitro and in vivo evaluation of the potent cytotoxic anti-microtubule agent N-(4-methoxyphenyl)-N,2,6-trimethyl-6,7-dihydro-5H-cyclopenta[d]pyrimidin-4-aminium chloride and its analogues as antitumor agents” (J Med Chem, 2013).
The source made the active and inactive calls. No cut-off for these calls is given here.

How the values were obtained:
A10 [1] = test: Induction of microtubule depolymerization in rat A10 cells up to 10 uM after 18 hrs by indirect immunofluorescence assay; assay type: cell-based
Procedure, shortened: (§1)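 A-10 cells were exposed to vehicle or compound for 18 h, fixed, and microtubules were visualized by indirect immunofluorescence. EC50 is the concentration causing about 50% microtubule loss, from at least three independent experiments.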

[2] = Induction of microtubule depolymerization in rat A10 cells after 18 hrs by indirect immunofluorescence assay; assay type: cell-based; procedure, shortened: as §1
MDA-MB-435 = test: Cytotoxicity against human MDA-MB-435 cells assessed as growth inhibition after 48 hrs by SRB assay; assay type: functional, cell-based; settings: MDA-MB-435, 48 h
A10 [3] = test: Induction of microtubule depolymerization in rat A10 cells up to 40 uM after 18 hrs by indirect immunofluorescence assay; assay type: cell-based; procedure, shortened: as §1
Tubulin (Sus scrofa) = Tubulin (Sus scrofa) (UniProt P02554+P02550); test: Displacement of [3H]-colchicine from pig brain tubulin at 1 uM after 10 mins by scintillation counting analysis relative to control
Tubulin (Sus scrofa), sequence (P02550 whole entry, looked up): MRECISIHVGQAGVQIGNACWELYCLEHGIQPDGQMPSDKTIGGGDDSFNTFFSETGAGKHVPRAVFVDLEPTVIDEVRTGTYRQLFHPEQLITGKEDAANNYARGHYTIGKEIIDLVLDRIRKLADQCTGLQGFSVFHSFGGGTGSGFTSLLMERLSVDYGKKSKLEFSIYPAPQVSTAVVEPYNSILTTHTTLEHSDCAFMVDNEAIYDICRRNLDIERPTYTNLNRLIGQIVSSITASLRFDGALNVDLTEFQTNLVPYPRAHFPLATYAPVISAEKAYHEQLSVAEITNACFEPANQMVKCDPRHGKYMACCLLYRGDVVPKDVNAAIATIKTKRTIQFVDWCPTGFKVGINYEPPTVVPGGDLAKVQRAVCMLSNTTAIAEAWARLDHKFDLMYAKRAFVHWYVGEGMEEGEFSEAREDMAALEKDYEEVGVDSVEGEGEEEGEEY
Tubulin (Sus scrofa), sequence (P02554 whole entry, looked up): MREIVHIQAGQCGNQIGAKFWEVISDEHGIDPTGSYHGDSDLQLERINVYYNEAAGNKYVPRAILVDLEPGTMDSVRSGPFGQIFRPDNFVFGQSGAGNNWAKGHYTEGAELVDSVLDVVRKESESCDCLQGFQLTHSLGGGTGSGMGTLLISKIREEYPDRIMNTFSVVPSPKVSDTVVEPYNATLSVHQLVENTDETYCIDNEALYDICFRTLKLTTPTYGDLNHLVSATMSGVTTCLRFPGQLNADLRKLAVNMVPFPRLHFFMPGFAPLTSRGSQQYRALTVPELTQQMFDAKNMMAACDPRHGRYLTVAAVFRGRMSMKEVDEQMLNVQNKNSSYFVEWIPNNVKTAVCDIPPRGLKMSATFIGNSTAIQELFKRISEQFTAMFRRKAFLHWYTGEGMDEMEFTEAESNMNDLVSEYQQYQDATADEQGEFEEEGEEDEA

| EC50 [2] [nM] | SMILES | Activity (A10 [1]) | IC50 (MDA-MB-435) [nM] | Activity (A10 [3]) | inhibition (Tubulin (Sus scrofa)) [%] |
| --- | --- | --- | --- | --- | --- |
|  | Cc1ccc(N(C)c2ncnc3c2CCC3)cc1 | inactive |  |  |  |
| 47 | COc1ccc(N(C)c2nc(C)nc3c2C(C)CC3)cc1 (racemic) |  | 18.8 |  |  |
| 143 | COc1ccc(N(C)c2nc(N)nc3c2CC(C)C3)cc1 (racemic) |  | 29.9 |  |  |
|  | CN(c1ccc(Cl)cc1)c1ncnc2c1CCC2 | inactive |  |  |  |
| 148 | CCOc1ccc(N(C)c2nc(N)nc3c2CCC3)cc1 |  | 20.3 |  |  |
| 15000 | Cc1nc2c(c(N(C)c3cccc(Br)c3)n1)CC(C)C2 (racemic) |  | 1500 |  |  |
| 730 | CCOc1ccc(N(C)c2ncnc3c2CCC3)cc1 |  | 48.7 |  |  |
| 64 | CCOc1ccc(N(C)c2nc(C)nc3c2CCC3)cc1 |  | 15.1 |  |  |
| 899 | C=CC1Cc2nc(N)nc(N(C)c3ccc(OC)cc3)c2C1 (racemic) |  | 205 |  |  |
|  | COc1cccc(N(C)c2nc(N)nc3c2CCC3)c1 | inactive | > 1000 |  |  |
| 10500 | Cc1ccc(N(C)c2nc(C)nc3c2CCC3)cc1 |  | 360 |  |  |
| 64 | CSc1ccc(N(C)c2nc(C)nc3c2CC(C)C3)cc1 (racemic) |  | 15.6 |  |  |
|  | COc1ccc(Nc2nc(N)nc3c2CC(C)C3)cc1 (racemic) |  | > 10000 | inactive |  |
|  | COc1ccccc1N(C)c1nc(N)nc2c1CCC2 | inactive | > 1000 |  |  |
| 110 | COc1ccc(N(C)c2nc(N)nc3c2CCC3)cc1 |  | 16.7 |  |  |
| 675 | CSc1ccc(N(C)c2ncnc3c2CCC3)cc1 |  | 42.8 |  |  |
| 140 | C=CC1Cc2nc(C)nc(N(C)c3ccc(OC)cc3)c2C1 (racemic) |  | 73.2 |  |  |
| 655 | COc1ccc(N(C)c2ncnc3c2CCC3)cc1 |  | 43 |  |  |
|  | Cc1nc2c(c(N(C)c3ccc(Cl)cc3)n1)CC(C)C2 (racemic) |  | 2300 | inactive |  |

| SMILES | EC50 [2] [nM] | Activity (A10 [1]) | IC50 (MDA-MB-435) [nM] | Activity (A10 [3]) | inhibition (Tubulin (Sus scrofa)) [%] |
| --- | --- | --- | --- | --- | --- |
| COc1ccc(/C=C\c2cc(OC)c(OC)c(OC)c2)cc1O [COMBRETASTATIN A4] | 7 |  |  |  | 80 |
